Data reported in ChEMBL document CHEMBL4715793 (J Med Chem, 2016).
Active and inactive are the calls of the source. No cut-off for these calls is given here.

Key:
Hepatitis C virus [1] = experiment: Synergistic antiviral activity against HCV J6/JFH/JC1 infected in human HuH7.5 cells assessed as combination index measured after 72 hrs in presence of sofosbuvir by Chou-Talalay method; format: functional, Hepacivirus hominis
Hepatitis C virus [2] = experiment: Antiviral activity against HCV J6/JFH/JC1 harboring S282T mutant infected in human Huh7.5 cells assessed as inhibition of viral replication measured after 72 hrs by qRT-PCR analysis; format: functional, organism-based, Hepacivirus hominis; details: J6/JFH/JC1, Huh7.5, 72 h
[3] = target: T1, Chondroitin sulfate N-acetylgalactosaminyltransferase 1 (Homo sapiens) (UniProt Q8TDX6); experiment: Destabilization of CSGalNacT-1 in HCV infected human HuH7.5 cells assessed as reduction in CSGalNacT-1 protein levels measured after 72 hrs by Western blot analysis; details: dose 6.25-100 µM
T1 sequence (whole entry): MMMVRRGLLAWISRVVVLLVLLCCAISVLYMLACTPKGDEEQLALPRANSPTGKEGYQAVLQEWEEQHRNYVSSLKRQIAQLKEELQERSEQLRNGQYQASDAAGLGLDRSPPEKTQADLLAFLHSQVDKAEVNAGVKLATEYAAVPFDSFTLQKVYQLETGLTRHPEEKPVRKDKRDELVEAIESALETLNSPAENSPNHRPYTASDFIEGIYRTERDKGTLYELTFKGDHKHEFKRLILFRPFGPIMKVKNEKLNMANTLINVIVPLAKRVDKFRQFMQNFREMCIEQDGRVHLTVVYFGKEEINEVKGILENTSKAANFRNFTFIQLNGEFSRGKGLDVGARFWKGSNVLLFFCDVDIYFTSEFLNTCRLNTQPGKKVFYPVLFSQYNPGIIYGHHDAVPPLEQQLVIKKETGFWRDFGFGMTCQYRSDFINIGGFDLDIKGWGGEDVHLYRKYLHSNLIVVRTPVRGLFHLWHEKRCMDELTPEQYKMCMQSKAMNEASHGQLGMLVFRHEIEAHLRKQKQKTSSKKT
Procedure, shortened: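 Huh7.5 cells infected with HCV (45 IU/cell) and exposed to compound for 72 h. CSGalNAcT-1 protein measured by Western blot and mRNA by qRT-PCR. Error bars are SD of three independent experiments.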

Hepatitis C virus [4] = experiment: Antiviral activity against wild-type HCV J6/JFH/JC1 infected in human Huh7.5 cells assessed as inhibition of viral replication measured after 72 hrs by qRT-PCR analysis; format: functional, organism-based, Hepacivirus hominis; details: J6/JFH/JC1, Huh7.5, 72 h
Procedure, shortened: (§1)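 Huh7.5 cells seeded at 3 × 10^4/cm2 and incubated 24 h. Infected with wild-type HCVcc stock (45 IU/cell) with compound or solvent control added at the same time. After 72 h, intracellular RNA measured by one-step qRT-PCR and core protein by Western blot. EC50 by Reed & Muench method, mean ± SD from three independent experiments.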

Hepatitis C virus [5] = experiment: Synergistic antiviral activity against HCV J6/JFH/JC1 infected in human HuH7.5 cells assessed as combination index measured after 72 hrs in presence of simeprevir by Chou-Talalay method; format: functional, Hepacivirus hominis
Hepatitis C virus [6] = experiment: Antiviral activity against HCV infected in human HuH7.5 cells assessed as inhibition of viral RNA levels during early stage at 6.25 to 25 uM incubated for 2 hrs prior to compound washout followed by supplementation of fresh culture medium and measured after 72 hrs by qRT-PCR analysis; format: functional, organism-based; details: Hepacivirus hominis; Huh-7; dose 6.25-25 µM
Procedure, shortened: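 Huh7.5 cells seeded 24 h earlier, infected with HCV (150 IU/cell) with simultaneous compound or solvent control for 2 h. Cells washed with PBS and given fresh medium. Intracellular RNA (qRT-PCR) and protein (Western blot) extracted at 72 h.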

[7] = target: T1, Chondroitin sulfate N-acetylgalactosaminyltransferase 1 (Homo sapiens); experiment: Destabilization of CSGalNacT-1 in human Huh7.5 cells assessed as down regulation of CSGalNacT-1 protein levels at 25 uM measured after 24 hrs in presence of protease inhibitor MG132 by Western blot analysis; format: cell-based
Procedure, shortened: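 Huh7.5 cells cotreated with compound (25 μM) and proteasome inhibitor MG132 (1 μM). Cells given compound alone or MG132 alone served as controls. After 24 h, total intracellular protein extracted and CSGalNAcT-1 detected by Western blot.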

Hepatitis C virus [8] = experiment: Antiviral activity against wild-type HCV infected in human HuH7.5 cells assessed as reduction in viral protein levels at 6.25 to 100 uM measured after 72 hrs by Western blot assay; format: functional, organism-based; details: Hepacivirus hominis, dose 6.25-100 µM; procedure, shortened: as §1
Hepacivirus hominis [9] = experiment: Inhibition of HCV NS5B polymerase
Hepacivirus hominis [10] = experiment: Inhibition of HCV NS5A

Question: What does the source list for `COc1cc(/C=C/c2ccccc2)c(C(=O)O)c(O)c1CC=C(C)C`?
Answer: CI (Hepatitis C virus [1]): 0.693; EC50 (Hepatitis C virus [2]): 8.59 µM; Activity [3]: Dose-dependent effect; EC50 (Hepatitis C virus [4]): 3.03 µM; CI (Hepatitis C virus [5]): 0.953; Activity (Hepatitis C virus [6]): inactive; Activity [7]: inactive; Activity (Hepatitis C virus [8]): Active; inhibition (Hepacivirus hominis [9]): inactive; inhibition (Hepacivirus hominis [10]): inactive
